Most compounds without a hit are left out; they make up all but 1.8% or so of the library.
Cneo AK release – Cryptococcus neoformans lysis via adenylate kinase release. lysis activity, % at 15 µM. C. neoformans lysis, adenylate kinase release luminescence, 4 h; normalised: neutral wells 0, clomiphene wells 100. hit rate 0.2% among 360,000;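 active means mean lysis activity across replicates of at least 80%, whatever share of replicates individually reach that level; inactive means mean lysis activity below 80%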
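Signal: Adenylate kinase release luminescence | Assay system: Log-phase Cryptococcus neoformans yeast cells | Input: Cells at 5 × 10^6 per mL | Buffer or medium: Fresh YPD growth medium | Compound: Single dose | Schedule: Static 4 h at 37 °C with compound, 1 h detection | Controls: Clomiphene | Read-out: Luminescence rise reflecting yeast cell lysis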
iPSC survival up – increases survival of single human iPS cells; hiPSC single-cell survival, ATPlite luminescence; 100% = ROCK inhibitor wells, 0% = DMSO; survival enhancement, % at 20 µM; hit rate 0.044% among 360,000; in the data active means survival enhancement above about 18%;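 further: cells exposed to compounds for 16 hours before the ATP read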
MT1-MMP act inh – blocks activation of human MT1-MMP. P50281. HT1080 RFP-PRO-GFP cells, GFP/RFP ratio fluorescence, overnight; percent of plate control window, DMSO zero. GFP/RFP ratio change, % at 20 µM. hit rate 0.061% among 360,000;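 active means GFP/RFP ratio change of at least 30% with cell ATP level not reduced by more than half and red fluorescence within 50% of control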
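Assay system: HT1080 RFP-PRO-GFP cells | Dosing: 20 µM single dose, 1% DMSO | Incubation: Cells overnight before dosing, compound overnight, 37 °C, 5% CO2 | Evaluation: GFP/RFP fluorescence ratio | Control set: DMSO-only wells and HT1080 RFP-L50D-GFP cell wells as references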
SKN-1 inh – blocks SKN-1 activity in C. elegans | C. elegans VP596 Pgst-4::GFP/RFP ratio, acrylamide-induced, 24 h | inhibition, % at 21.8 µM | hit rate 0.49% among 360,000;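 active means interference check ratio from 0.5 to 1.5 plus GFP to RFP signal ratio inhibition reaching or exceeding a fixed threshold, cut at about 30% in these data, passing the limit was not always enough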
DAGLB inhibitor – blocks human DAGLB lipase activity; HEK293T DAGLB membrane lysate, EnzChek fluorogenic substrate; inhibition, % at 5.17 µM; hit rate 0.059% among 340,000; AID 504411; in the data active means inhibition above about 34%
Target sequence (Q8NCG7 whole entry, looked up): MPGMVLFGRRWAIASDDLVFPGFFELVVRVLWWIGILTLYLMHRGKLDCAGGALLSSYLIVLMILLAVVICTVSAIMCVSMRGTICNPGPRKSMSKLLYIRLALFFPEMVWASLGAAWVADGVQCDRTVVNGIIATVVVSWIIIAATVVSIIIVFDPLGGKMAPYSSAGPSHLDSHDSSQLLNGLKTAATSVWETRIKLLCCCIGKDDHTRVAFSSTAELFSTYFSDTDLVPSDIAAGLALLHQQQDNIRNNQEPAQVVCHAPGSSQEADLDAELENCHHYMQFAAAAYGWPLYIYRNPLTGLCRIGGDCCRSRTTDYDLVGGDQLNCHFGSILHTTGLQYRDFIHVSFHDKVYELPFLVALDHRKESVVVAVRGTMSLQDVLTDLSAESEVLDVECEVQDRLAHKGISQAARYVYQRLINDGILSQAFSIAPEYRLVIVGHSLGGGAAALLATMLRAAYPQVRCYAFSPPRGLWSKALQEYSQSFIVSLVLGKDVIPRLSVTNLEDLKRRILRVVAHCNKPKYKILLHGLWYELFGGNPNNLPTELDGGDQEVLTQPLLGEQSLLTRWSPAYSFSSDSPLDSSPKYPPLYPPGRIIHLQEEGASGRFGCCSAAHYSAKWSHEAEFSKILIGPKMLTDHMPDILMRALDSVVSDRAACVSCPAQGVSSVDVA
rRNA inh HTS – selective bacterial rRNA inhibition in E. coli | E. coli WT GFP vs humanized-ribosome RFP mutants, fluorescence, 24 h; stronger effect = lower value; DMSO median 0, no signal -100 | GFP signal change (wild-type ribosome), % (test concentration not listed) | hit rate 1.6% among 350,000 | AID 720706;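 active means significant combined selectivity score with lowered wild-type GFP, culture density cut under 30%, mutant RFP and density less affected; inactive means any of these conditions unmet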
Numbers stand for hits; 0 = inactive; - = not tested or not shown; ! = not active in a repeat.

SMILES	Cneo AK release	iPSC survival up	MT1-MMP act inh	SKN-1 inh	DAGLB inhibitor	rRNA inh HTS
O=C(Nc1ccc2oc(-c3cccnc3)nc2c1)c1ccc(Br)o1	0	0	0	35	0	-
CCCN(C)C[C@H]1Oc2cc(C#CC3CCCC3)ccc2S(=O)(=O)N([C@H](C)CO)C[C@H]1C	0	-	-	-	-	0
CC(=O)OC(C=C(C)C)C/C(C)=C/COc1c2ccoc2cc2oc(=O)ccc12 (stereo not drawn)	0	0	0	0	0	-21
CC(=O)Nc1ccc(S(=O)(=O)N2CCN(C(=O)C(=O)c3cccc(C(F)(F)F)c3)CC2)cc1	-	-	-	-	-	-13.1
CN(C)CCCOc1ccc(Cl)cc1Br	0	0	0	0	0	-
O=C(Cc1ccncc1)NCC[C@H]1CC[C@H](NC(=O)Nc2ccc(Cl)cc2)[C@@H](CO)O1	0	-	-	-	-	0
C[C@@H]1CN([C@H](C)CO)C(=O)c2cc(NC(=O)Nc3ccc4c(c3)OCO4)ccc2O[C@@H](C)CCCCO[C@@H]1CN(C)Cc1ccc(C(=O)O)cc1	0	-	-	-	-	0
COc1cccc(S(=O)(=O)Nc2ccc3c(c2)[C@@H]2C[C@H](CC(=O)N(C)C)O[C@@H](CO)[C@@H]2O3)c1	0	-	-	-	-	0
COc1ccc2cc(CO)c(Cl)nc2c1	0	0	0	0	0	0
COc1ccc(Cl)cc1NC(=S)NNC(=O)c1cccs1	-	0	0	0	0	-32
CCC(=O)N1CCC2(CC1)CN(S(C)(=O)=O)[C@H](CO)c1[nH]c3cc(OC)ccc3c12	-	-	-	-	-	0
Cc1ccc(-c2nc(C#N)c(NCC3CCCO3)o2)cc1 (stereo not drawn)	-	0	0	0	0	-23.8
Cc1ccc(S(=O)(=O)/N=C2\C=C(Nc3ccc(O)cc3)C(=O)c3ccccc32)cc1	0	0	0	0	46	-
Cn1c(/C(C#N)=C/Nc2ccccn2)nc2ccccc21	0	0	0	0	0	-
Cc1noc(C)c1S(=O)(=O)Nc1ccc2c(c1)C(=O)N([C@@H](C)CO)C[C@H](C)[C@@H](CN(C)C(=O)Nc1ccc(F)cc1)O2	-	-	-	-	-	0
Cc1ccc(-c2nc3cccnc3o2)cc1NC(=O)COc1ccc(C(C)(C)C)cc1	0	0	0	43	0	-
Cc1ccc(C(=O)Nc2ccc(NC(=O)c3cccs3)cc2)cc1[N+](=O)[O-]	0	0	0	0	0	0
CN1CCN(CC(=O)Nc2sc3c(c2C(=O)Nc2ccccc2)CCCC3)CC1	0	0	0	0	0	0
OC[C@H]1[C@@H](c2ccc(-c3ccc(F)cc3)cc2)[C@@H]2CN(Cc3ccncc3)CCCCN12	0	-	-	-	-	0
COc1ccc(CCN2C(=O)c3ccccc3C2c2nnnn2-c2c(C)cccc2C)cc1OC (stereo not drawn)	-	0	0	0	-	0
CCCNC(=O)N1C[C@H](C)[C@@H](OC)CN(C)C(=O)c2cc(NC(=O)C3CCC3)ccc2OC[C@@H]1C	-	-	-	-	-	0
C[C@H]1CCCCO[C@@H](CN(C)C(=O)c2ccccc2)[C@@H](C)CN([C@@H](C)CO)C(=O)c2cc(NC(=O)c3ccncc3)ccc2O1	85.7	-	-	-	-	0
Cc1nc2ccccc2n2c(-c3ccccc3)c3c(=O)n(C)c(=O)n(C)c3c12	0	0	0	0	0	-34
O=C(NCc1nc2ccccc2[nH]1)C1=C[C@@H](C2CC2)C[C@@H](OCc2ccc(CO)cc2)O1	0	0	0	0	0	-27
Cc1onc(-c2c(F)cccc2Cl)c1C(=O)c1ccccc1	0	0	0	0	0	0
SMILES	Cneo AK release	iPSC survival up	MT1-MMP act inh	SKN-1 inh	DAGLB inhibitor	rRNA inh HTS
O=S(=O)(N[C@H]1CC[C@@H](CCn2cc(C3(O)CCCC3)nn2)O[C@H]1CO)c1ccc(Cl)cc1	0	-	-	-	-	0
C[C@@H]1CCCCO[C@H](CN(C)S(=O)(=O)c2ccc(F)cc2)[C@@H](C)CN([C@@H](C)CO)C(=O)c2cc(NC(=O)CCCN(C)C)ccc2O1	0	-	-	-	-	0
Clc1ccc(OCCSc2ncccn2)c(Br)c1	-	0	0	53.2	0	0
C[C@H](NC(=O)C[C@@H]1C[C@H]2c3cc(NC(=O)C4CCC4)ccc3O[C@H]2[C@H](CO)O1)c1ccccc1	0	-	-	-	-	0
O=C(Nc1cccc(Cl)c1)c1ccc(Cn2cc(Cl)cn2)cc1	0	0	0	0	0	-26
O=S(=O)(NC[C@@H]1[C@@H](c2ccccc2)[C@H](CO)N1CC1CC1)c1ccccc1	107	-	-	-	-	0
Brc1ccccc1CN1CCN(Cc2c[nH]c3ccccc23)CC1	-	-	-	-	-	-23
C[C@H](CO)N1C[C@H](C)[C@@H](CN(C)C(=O)Nc2ccccc2)Oc2ccc(NC(=O)Nc3cccc4ccccc34)cc2CC1=O	0	-	-	-	-	0
Cc1ccc(NC(=S)NCC(C)CSc2ccc(Cl)cc2)cc1 (stereo not drawn)	-	0	0	0	0	-27
O=C(NC1=NCCS1)c1sc2ccccc2c1Cl	0	0	0	0	0	-31
CC=Cc1ccc2n(c1=O)C[C@@H]1[C@@H](CO)[C@H](C(=O)NCc3ccc4c(c3)OCO4)[C@H]2N1C(=O)C1CC1 (mixture of isomers)	101	-	-	-	-	0
N#Cc1c(N)oc(-c2ccc3c(c2)OCO3)c1-c1ccc2c(c1)OCO2	0	0	0	43.0	0	-
CCCSc1ccc2nc(-c3ccccc3)cn2c1	-	0	0	50	0	-
O=C(C[C@H]1C[C@H]2c3cc(NC(=O)NC4CCCCC4)ccc3O[C@H]2[C@H](CO)O1)NCc1ccccc1	0	-	-	-	-	0
c1ccc(SCc2nc3ccccc3s2)nc1	0	0	0	0	0	-23
Cc1cc(/C=C(\C#N)C(=O)N2CCOCC2)c(C)n1C1CCCC1	-	0	0	0	0	-22
C[C@H]1CN([C@@H](C)CO)C(=O)Cc2cc(NC(=O)Nc3ccc(F)cc3)ccc2O[C@@H]1CN(C)Cc1ccc2c(c1)OCO2	0	-	-	-	-	0
CCCNC(=O)N(C)C[C@@H]1Oc2cc(-c3ccccc3F)ccc2S(=O)(=O)N([C@@H](C)CO)C[C@H]1C	0	-	-	-	-	0
CC(C)[C@H](NC(=O)[C@@H]1Cc2ccccc2CN1)C(=O)Nc1ccc2c(c1)OCO2	-	0	0	0	0	0
CC(C)NC(=O)N(C)C[C@H]1Oc2ncc(-c3ccc(C(=O)N(C)C)cc3)cc2C(=O)N([C@@H](C)CO)C[C@H]1C	0	-	-	-	-	0
O=C1c2cccnc2C(=O)N1Cc1ccccc1	0	0	0	0	0	0
Cc1ccc(S(=O)(=O)NCCNc2ccc([N+](=O)[O-])cc2)cc1	0	0	0	0	0	-27.2
COc1cc([N+](=O)[O-])cc(/C=N\NC(=O)C2COc3ccccc3O2)c1O (stereo not drawn)	-	0	0	0	0	-20
COc1ccc(Cl)cc1NC(=O)CN(C)S(=O)(=O)c1cccs1	0	0	0	0	0	-32
CN1c2ccc(C#Cc3ccccc3)cc2[C@H]2[C@H](CCN2S(=O)(=O)c2ccccc2F)[C@H]1CO	-	-	-	-	-	0
Cc1ccc(S(=O)(=O)Nc2ccc3c(c2)C(=O)N([C@@H](C)CO)C[C@H](C)[C@@H](CN(C)C(=O)Nc2ccc(C(F)(F)F)cc2)OCCCC[C@H](C)O3)cc1	0	-	-	-	-	0
CCC[C@@H]1C[C@@H](C(=O)NC(C(C)Cl)[C@H]2O[C@H](SC)[C@H](O)[C@@H](O)[C@H]2O)N(C)C1 (stereo partly drawn)	0	0	0	0	0	-

Screening data as filed in PubChem.
